# In ChEMBL document CHEMBL1649117, “GRL-02031, a novel nonpeptidic protease inhibitor (PI) containing a stereochemically defined fused cyclopentanyltetrahydrofuran potent against multi-PI-resistant human immunodeficiency virus type 1 in vitro” (Antimicrob Agents Chemother, 2009):
# Assays:
# [1] = tested on: Human immunodeficiency virus 1; experiment: Ratio of EC50 for HIV1 NL4-3 harboring Q58E mutation in protease encoding region infected in human […] cells to EC50 for HIV1 NL4-3 infected in human MT4 cells; format: functional
# [2] = tested on: Human immunodeficiency virus 1; experiment: Ratio of EC50 for HIV1 NL4-3 harboring L10F/I47V/V82I/I85V mutation in protease encoding region infected in human […] cells to EC50 for HIV1 NL4-3 infected in human MT4 cells; format: functional
# [3] = tested on: Human immunodeficiency virus 1; experiment: Antiviral activity against HIV1 NL4-3 harboring L90M mutation in protease encoding region infected in human […] cells assessed as inhibition of p24 Gag protein production by ELISA; format: functional, organism-based; settings: Human immunodeficiency virus 1, NL4-3
# Summary of the method: (§1)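 Protease PCR fragments (ApaI/SmaI) were cloned into pHIV-1NLSma, and virions were harvested from transfected 293T cells over 48 h. MT-4 target cells (10^5/ml) were infected with 100 TCID50s, with or without drug, at 37°C. Day-7 supernatant p24 Gag was read by chemiluminescent enzyme immunoassay.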
# [4] = tested on: Human immunodeficiency virus 1; experiment: Ratio of EC50 for HIV1 NL4-3 harboring G48V mutation in protease encoding region infected in human […] cells to EC50 for HIV1 NL4-3 infected in human MT4 cells; format: functional
# [5] = tested on: Human immunodeficiency virus 1; experiment: Antiviral activity against HIV1 NL4-3 harboring M46I mutation in protease encoding region infected in human […] cells assessed as inhibition of p24 Gag protein production by ELISA; format: functional, organism-based; settings: Human immunodeficiency virus 1, NL4-3; summary of the method: as §1
# [6] = tested on: Human immunodeficiency virus 1; experiment: Antiviral activity against HIV1 NL4-3 harboring V82I mutation in protease encoding region infected in human […] cells assessed as inhibition of p24 Gag protein production by ELISA; format: functional, organism-based; settings: Human immunodeficiency virus 1, NL4-3; summary of the method: as §1
# [7] = tested on: Human immunodeficiency virus 1; experiment: Ratio of EC50 for amprenavir to compound against HIV1 NL4-3 harboring Q58E mutation in protease encoding region infected in human […] cells; format: functional
# [8] = tested on: Human immunodeficiency virus 1; experiment: Antiviral activity against HIV1 NL4-3 harboring V82I/I85V mutation in protease encoding region infected in human […] cells assessed as inhibition of p24 Gag protein production by ELISA; format: functional, organism-based; settings: Human immunodeficiency virus 1, NL4-3; summary of the method: as §1
# [9] = tested on: Human immunodeficiency virus 1; experiment: Ratio of EC50 for ritonavir to compound against HIV1 NL4-3 harboring L33F mutation in protease encoding region infected in human […] cells; format: functional
# [10] = tested on: Human immunodeficiency virus 1; experiment: Antiviral activity against HIV1 NL4-3 harboring L10F mutation in protease encoding region infected in human […] cells assessed as inhibition of p24 Gag protein production by ELISA; format: functional, organism-based; settings: Human immunodeficiency virus 1, NL4-3; summary of the method: as §1
# [11] = tested on: Human immunodeficiency virus 1; experiment: Antiviral activity against HIV1 subtype C 97ZA003 infected in human PHA-PBM cells after 7 days by MTT assay; format: functional, organism-based; settings: Human immunodeficiency virus 1, subtype C 97ZA003, PBMC, 168 h
# [12] = tested on: Human immunodeficiency virus 1; experiment: Ratio of EC50 for ritonavir to compound against HIV1 NL4-3 harboring V82I mutation in protease encoding region infected in human […] cells; format: functional
# [13] = tested on: Human immunodeficiency virus 1; experiment: Antiviral activity against HIV1 subtype A 92UG037 infected in human PHA-PBM cells after 7 days by MTT assay; format: functional, organism-based; settings: Human immunodeficiency virus 1, subtype A 92UG037, PBMC, 168 h
# [14] = tested on: Human immunodeficiency virus 1; experiment: Ratio of EC50 for ritonavir to compound against HIV1 NL4-3 harboring V82I/I85V mutation in protease encoding region infected in human […] cells; format: functional
# [15] = tested on: Human immunodeficiency virus 1; experiment: Ratio of EC50 for amprenavir to compound against HIV1 NL4-3 harboring I50V mutation in protease encoding region infected in human […] cells; format: functional
# [16] = tested on: Human immunodeficiency virus 1; experiment: Ratio of EC50 for HIV1 NL4-3 harboring L33F mutation in protease encoding region infected in human […] cells to EC50 for HIV1 NL4-3 infected in human MT4 cells; format: functional
# [17] = tested on: Human immunodeficiency virus 1; experiment: Ratio of EC50 for HIV1 NL4-3 harboring L10F mutation in protease encoding region infected in human […] cells to EC50 for HIV1 NL4-3 infected in human MT4 cells; format: functional
# [18] = tested on: Human immunodeficiency virus 1; experiment: Antiviral activity against HIV1 NL4-3 harboring L33F mutation in protease encoding region infected in human […] cells assessed as inhibition of p24 Gag protein production by ELISA; format: functional, organism-based; settings: Human immunodeficiency virus 1, NL4-3; summary of the method: as §1
# [19] = tested on: Human immunodeficiency virus 1; experiment: Ratio of EC50 for HIV1 NL4-3 harboring L10F/M46I/I47V/V82I/I85V mutation in protease encoding region infected in human […] cells to EC50 for HIV1 NL4-3 infected in human MT4 cells; format: functional
# [20] = tested on: Human immunodeficiency virus 1; experiment: Ratio of EC50 for HIV1 NL4-3 harboring V82I mutation in protease encoding region infected in human […] cells to EC50 for HIV1 NL4-3 infected in human MT4 cells; format: functional
structure (smiles),measurement,setting,value
COc1ccc(S(=O)(=O)N(C[C@@H]2CCC(=O)N2)C[C@@H](O)[C@H](Cc2ccccc2)NC(=O)O[C@@H]2C[C@@H]3CCO[C@@H]3C2)cc1,Ratio EC50,[1],1.4
same,Ratio EC50,[2],18.7
same,EC50,[3],32 nM
same,Ratio EC50,[4],1.7
same,EC50,[5],28 nM
same,EC50,[6],35 nM
same,Ratio EC50,[7],1
same,EC50,[8],35 nM
same,Ratio EC50,[9],1
same,EC50,[10],37 nM
same,EC50,[11],15 nM
same,Ratio EC50,[12],1.5
same,EC50,[13],15 nM
same,Ratio EC50,[14],1.6
same,Ratio EC50,[15],1.2
same,Ratio EC50,[16],1.2
same,Ratio EC50,[17],1.6
same,EC50,[18],28 nM
same,Ratio EC50,[19],>43
same,Ratio EC50,[20],1.5
